# Screening results deposited in PubChem BioAssay by Sanford-Burnham Center for Chemical Genomics.
# Rows were chosen to be rich in hits. Some 0.79% of all compounds tested hit in one or more screens of this group.
# mIAP act – activators of mouse IAP, primary screen, biochemical, luminescence, uHTS; muIAP, CDP-Star luminescence, 30 min; active compounds read high; 1 = vehicle-only enzyme signal, 0 = enzyme-free wells; actives 0.24% (n = 330,000); activation factor at 10 µM; intestinal alkaline phosphatase [Mus musculus];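 active = activation factor of at least 2 at 20 µM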
#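 System: mouse IAP enzyme. Reagent: CDP-Star chemiluminescent phosphatase substrate. Benchmarks: DMSO wells, no-enzyme wells. Times: 30 min enzyme-substrate-compound incubation at room temperature. Detection: luminescence from enzymatic CDP-Star hydrolysis. Doses: test compounds delivered from DMSO solution.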
# mIAP inh – inhibitors of mouse IAP, primary screen, biochemical, luminescence, uHTS; intestinal alkaline phosphatase [Mus musculus]; purified mouse IAP, CDP-Star luminescence, 30 min; inhibition, % at 10 µM; actives 0.2% (n = 330,000); AID 2806, 2010;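 active = inhibition of at least 40% at 10 µM in the primary screen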;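 also: plate controls were DMSO with enzyme for no effect and no enzyme wells for full effect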
# hIAP block – human IAP inhibitors, primary screen, biochemical, luminescence, uHTS | inhibition, % at 10 µM | purified IAP, CDP-Star luminescence, 30 min | Intestinal-type alkaline phosphatase (Homo sapiens), P09923 | actives 0.12% (n = 330,000);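 active = inhibition reaching a set limit with compound at 10 µM in the primary screen, cut at about 35% in these data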;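 also: plate controls were DMSO wells with enzyme for no effect and no-enzyme buffer wells for full effect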
# Target sequence (P09923 whole entry, looked up): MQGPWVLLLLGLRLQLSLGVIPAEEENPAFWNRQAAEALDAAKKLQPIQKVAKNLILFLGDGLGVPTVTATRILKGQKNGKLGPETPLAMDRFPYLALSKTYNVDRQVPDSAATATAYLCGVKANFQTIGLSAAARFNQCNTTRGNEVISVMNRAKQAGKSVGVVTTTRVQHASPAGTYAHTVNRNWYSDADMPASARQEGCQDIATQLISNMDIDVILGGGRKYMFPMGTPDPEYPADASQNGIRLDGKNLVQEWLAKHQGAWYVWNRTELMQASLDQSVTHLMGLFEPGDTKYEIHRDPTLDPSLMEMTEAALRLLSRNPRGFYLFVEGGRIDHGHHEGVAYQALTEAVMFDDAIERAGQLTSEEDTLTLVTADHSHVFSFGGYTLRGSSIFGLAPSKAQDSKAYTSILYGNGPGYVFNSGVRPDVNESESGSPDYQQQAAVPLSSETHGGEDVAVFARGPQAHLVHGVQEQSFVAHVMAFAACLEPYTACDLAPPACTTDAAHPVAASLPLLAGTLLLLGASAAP
# bIAP activator – bovine intestinal alkaline phosphatase activators, primary screen, biochemical, bovine IAP, CDP-star luminescence; purified bovine IAP, 30 min; active compounds read high; fold of DMSO-control signal, blank-subtracted; actives 0.17% (n = 200,000); activation factor at 20 µM; alkaline phosphatase, intestinal [Bos taurus];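 active = activation factor of 2 or more at 20 µM, a signal rise over negative controls twice the positive control's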
# bIAP inhibitor – bovine intestinal alkaline phosphatase inhibitors, primary screen, selectivity assay for TNAP inhibitor project, biochemical, bovine IAP, CDP-star luminescence. alkaline phosphatase, intestinal [Bos taurus]. purified bovine IAP, 30 min. inhibition, % at 20 µM. 190,000 tested, under 10 active;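 active = over 50% inhibition of intestinal alkaline phosphatase at 20 µM in the single-dose screen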
#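 test system = bovine IAP enzyme | medium = DEA buffer 100 mM, pH 9.8, with MgCl2 1.0 mM, ZnCl2 0.02 mM | detection = luminescence | dosing = single compound dose of 20 µM, 2% DMSO final | incubation = 30 min reaction at room temperature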
# hIAP activ – human IAP activators, primary screen, biochemical, luminescence, uHTS | Intestinal-type alkaline phosphatase (Homo sapiens), P09923 | activation factor at 10 µM | AID 2524, 2010 | purified human IAP, CDP-Star luminescence, 30 min; active compounds read high; 1 = vehicle-only enzyme, 0 = enzyme-free background | actives 0.16% (n = 330,000);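 active = activation factor of the enzyme at least 2-fold when tested at 20 µM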
# hIAP act confirm – human IAP activators, confirmation, biochemical, luminescence, single concentration, uHTS hits; shares compounds with hIAP activ; purified IAP, CDP-Star luminescence, 30 min; active compounds read low; activation (%Activity, negative = activation), % at 8.3 µM; actives 10% (n = 880); AID 434926, 2010;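 active = at least twofold enzyme activation in any of six single-dose repeats, which the averaged readout prints as negative percent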
# The depositor's hits bear a star; . = no result shown; + = active, no number.
SMILES,mIAP act,mIAP inh,hIAP block,bIAP activator,bIAP inhibitor,hIAP activ,hIAP act confirm
Cc1cc(C(=O)Nc2c(C)nn(Cc3ccc(F)cc3)c2C)on1,0.99,1,-8,1,-4,1.1,.
Cc1ccc(CN2CCSc3ccc(C(=O)NC4CCCC4)cc32)cc1,1.2,-22,-26,.,.,1.3,.
N#CC(C#N)=NNc1ccc([N+](=O)[O-])cc1,0.66,34,35*,.,.,0.65,-62
COc1ccc(C2c3c(-c4ccccc4O)n[nH]c3C(=O)N2Cc2ccco2)cc1 (configuration not stated),0.95,5,-123,.,.,2.2*,-73
O=C(O)COn1c(-c2ccc(Cl)cc2)nc2ccc(Cl)cc21,0.96,4,-116,0.9,7,2.2*,27
Cc1ccc(CC(=O)NCCN2CCOCC2)cc1,1.1,-7,0,.,.,1,.
COc1ccc(CCNC(=O)c2cc(-c3cc(C)ccc3O)n[nH]2)cc1OC,1.7,-68,-168,2*,-96,2.7*,-9
O=C(CN1CCSC1=O)N1CCN(S(=O)(=O)c2ccccc2)CC1,1,-1,9,.,.,0.91,.
CC1(C)Oc2ccc3ccc(=O)oc3c2/C(=C/N)C1=O,0.93,7,-23,1,3,1.2,.
CCN(CC(=O)Nc1cc(Cl)ccc1C)C(=O)c1ccc(N2CCCC2=O)cc1,0.94,6,12,.,.,0.88,.
Cc1cc(NC(=O)CCSc2ccccc2)ccc1Br,1.5,-49,5,1,1,0.95,.
O=S1(=O)N(Cc2ccccc2F)CCCN1Cc1c(F)cccc1Cl,1,-4,-14,.,.,1.1,.
OC1(c2cccs2)CN(c2ccc(Br)cc2)C2=[N+]1CCCS2 (configuration not stated),0.95,5,-180,.,.,2.8*,18
O=C(CCCSc1nc(-c2ccco2)cc(C(F)(F)F)n1)NCc1cccs1,0.95,5,37*,0.9,7,0.63,-29
O=C(NCc1ccc2c(c1)OCO2)c1cc(-c2cc(Cl)ccc2O)n[nH]1,1.3,-28,-108,.,.,2.1*,18
S=C(NCc1ccncc1)Nc1cccc(Cl)c1,1,0,-2,0.7,28,1,.
O=C1C2CC=CCC2C(=O)N1c1n[nH]c(-c2ccccc2)n1 (configuration not stated),0.97,2,92*,0.1,.,0.08,-46
COc1ccc(-c2cc(C(=O)NNC(=O)c3csc(N4CCOCC4)n3)c3ccccc3n2)cc1OC,0.88,12,-135,.,.,2.4*,0
CC(=O)C1=C(C)NC(SCC(=O)c2cc(Cl)ccc2Cl)=C(C#N)C1c1ccco1 (configuration not stated),0.89,11,-18,0.8,16,1.2,.
O=C(CSc1nnc(Cc2ccccc2)n1-c1ccccc1)NNC(=O)Cc1ccccc1,1,0,-114,1.6,-61,2.1*,-46
CC1CCCN(C(=O)COC(=O)C2=COCCO2)C1 (configuration not stated),1.1,-12,-13,.,.,1.1,.
O=C(NCCCN1CCOCC1)C(=O)N/N=C/c1ccccc1O,1.2,-18,-100,.,.,2*,28
COc1ccc(OC)c(NC(=O)c2cc(-c3cc(C)cc(C)c3O)n[nH]2)c1,1,-2,-58,.,.,1.6,.
NC(=O)c1c(NC(=O)c2ccc(F)cc2)sc2c1CCC2,0.89,11,37*,.,.,0.63,+
Nc1c(N2CCCC2)cc(Cl)c2nonc12,0.88,12,35*,0.7,26,0.65,41
SMILES,mIAP act,mIAP inh,hIAP block,bIAP activator,bIAP inhibitor,hIAP activ,hIAP act confirm
CCc1nnc(NC(=O)CSc2nnc(C)c(=O)n2N)s1,1.1,-5,46*,.,.,0.54,41
CCOC(=O)c1c(-c2ccc(C)o2)csc1NC(=O)CN1CCCCC1,0.85,15,8,1.1,-6,0.92,.
CCCSc1n[nH]c(NC(C)=O)n1,0.93,7,-3,1,0,1,.
CCn1c2ccccc2c2cc(NC(=O)c3coc(=O)c(Br)c3)ccc21,0.85,15,42*,.,.,0.58,39
CSCCC(NS(=O)(=O)c1ccccc1F)C(=O)NNC(=O)c1csc(N2CCOCC2)n1 (configuration not stated),0.71,29,-164,.,.,2.6*,72
CCN1/C(=C/c2ccc3cc(C)ccc3[n+]2CC)Sc2ccccc21,0.66,34,37*,1.2,-23,0.63,9
COc1cccc(NC(=O)CCNC(=O)C2CCN(S(=O)(=O)c3ccc(F)cc3)CC2)c1,0.95,4,16,.,.,0.84,.
CCCCC(CCC(=O)Nc1cc([N+](=O)[O-])ccc1O)C(=O)O (configuration not stated),1.1,-6,-4,0.8,16,1,.
COc1cccc(/C=C2/SC(=S)N(CC(=O)NNC(=O)c3ccccc3O)C2=O)c1,0.75,25,-97,.,.,2,.
Oc1cccc(C=Nc2cccc3ccccc23)c1O,0.62,38,-5,.,.,1.1,.
CCc1nc2c3cnn(-c4cc(Cl)ccc4C)c3ncn2n1,0.88,12,73*,1,-4,0.27,-31
N#Cc1cc(Oc2ccc3ccccc3c2)c(-n2nnc3ccccc32)cc1C#N,0.97,3,13,0.7,25,0.87,.
Cc1cc(OCc2cc(C(=O)NC3CCC3)no2)cc(C)c1Cl,0.98,2,39*,.,.,0.61,-3
COc1cccc(C(=O)Nc2cccc3ccccc23)c1,0.99,1,14,.,.,0.85,.
CC(NC(=O)c1ccc2nc[nH]c2c1)c1ccccc1 (configuration not stated),0.96,4,-139,1.1,-11,2.4*,-4
COc1ccccc1CCNC(=O)C1CCN(c2nnc(C)c3c(C)n(-c4ccc(C)cc4)nc23)CC1,1.3,-25,-132,.,.,2.3*,31
C[C@@H](NC(=O)c1[nH]cnc1C(=O)Nc1ccon1)c1ccccc1,0.86,14,-107,.,.,2.1*,-80*
NS(=O)(=O)c1ccc(N2N=C(c3ccccc3)CC2c2ccccc2)cc1 (configuration not stated),2.1*,-105,-37,0.9,12,1.4,.
CCC(C)(C(=O)Nc1ccccc1C)N(C(=O)CNC(C)=O)c1ccccc1C (configuration not stated),1,-2,-5,1,-4,1,.
O=C1/C(=C/c2cccc([N+](=O)[O-])c2)Oc2cc(O)ccc21,1,-2,4,.,.,0.96,.
CCOC(=O)CNC(=O)c1c(C)nn(C)c1Cl,1,-1,-7,1.1,-8,1.1,.
